Results reported in ChEMBL document CHEMBL1152649, “Synthesis, cytotoxicity and human telomerase inhibition activities of a series of 1,2-heteroannelated anthraquinones and anthra[1,2-d]imidazole-6,11-dione homologues” (2009).

Legend:
Type in all cases: functional
[1] = tested on: SNB-75; assay: Growth inhibition of human SNB75 cells
Procedure, shortened: (§1)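 Assayed in the NCI 60 human cancer cell line panel under the Developmental Therapeutics Program protocol. For each line, dose–response curves were plotted against log10 drug concentration. In the one-dose screen at 10^-5 M, growth was given as percent of untreated control cells, and mean graph midpoint values were averaged.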

[2] = tested on: HL-60(TB); assay: Growth inhibition of human HL-60(TB) cells
Procedure, shortened: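 NCI 60-cell-line panel run under the Developmental Therapeutics Program protocol. Dose-response curves are plotted against log10 drug concentration for each cell line within its subpanel, and GI50 is read from these curves.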

[3] = tested on: MDA-MB-468; assay: Growth inhibition of human MDA-MB-468 cells
Procedure, shortened: (§2)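 NCI 60 cancer cell line screen run per the Developmental Therapeutics Program protocol. Dose–response curves were plotted against log10 drug concentration for each cell line within its subpanel, and mean graph midpoint values were calculated.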

[4] = tested on: HCC 2998; assay: Growth inhibition of human HCC2998 cells; procedure, shortened: as §2
[5] = tested on: UO-31; assay: Growth inhibition of human UO31 cells; procedure, shortened: as §1
[6] = tested on: BT-549; assay: Growth inhibition of human BT549 cells; procedure, shortened: as §2
[7] = tested on: T47D; assay: Growth inhibition of human T47D cells; procedure, shortened: as §1
[8] = tested on: CCRF-CEM; assay: Growth inhibition of human CCRF-CEM cells; procedure, shortened: as §2
[9] = tested on: MDA-MB-435; assay: Growth inhibition of human MDA-MB-435 cells; procedure, shortened: as §2
[10] = tested on: SW-620; assay: Growth inhibition of human SW620 cells; procedure, shortened: as §1
[11] = tested on: NCI-H322M; assay: Growth inhibition of human NCI-H322M cells; procedure, shortened: as §2
[12] = tested on: 786-0; assay: Growth inhibition of human 786-0 cells; procedure, shortened: as §2
[13] = tested on: NCI-H23; assay: Growth inhibition of human NCI-H23 cells; procedure, shortened: as §2
[14] = tested on: EKVX; assay: Growth inhibition of human EKVX cells; procedure, shortened: as §2
[15] = tested on: HT-29; assay: Growth inhibition of human HT-29 cells; procedure, shortened: as §2
[16] = tested on: RXF 393; assay: Growth inhibition of human RXF393 cells; procedure, shortened: as §1
[17] = Growth inhibition of human […] cells; procedure, shortened: as §1
[18] = tested on: IGROV-1; assay: Growth inhibition of human IGROV1 cells; procedure, shortened: as §2
[19] = tested on: SF-539; assay: Growth inhibition of human SF539 cells; procedure, shortened: as §1
[20] = tested on: HCT-116; assay: Growth inhibition of human HCT116 cells; procedure, shortened: as §2
[21] = tested on: SR; assay: Growth inhibition of human SR cells; procedure, shortened: as §1
[22] = tested on: NCI/ADR-RES; assay: Growth inhibition of human NCI/ADR-RES cells; procedure, shortened: as §2
[23] = tested on: ACHN; assay: Growth inhibition of human ACHN cells; procedure, shortened: as §2
[24] = tested on: TK-10; assay: Growth inhibition of human TK10 cells; procedure, shortened: as §1
[25] = tested on: Malme-3M; assay: Growth inhibition of human MALME-3M cells; procedure, shortened: as §2
[26] = tested on: CAKI-1; assay: Growth inhibition of human Caki1 cells; procedure, shortened: as §2
[27] = tested on: PC-3; assay: Growth inhibition of human PC3 cells; procedure, shortened: as §1
[28] = tested on: SK-MEL-5; assay: Growth inhibition of human SK-MEL-5 cells; procedure, shortened: as §1
[29] = tested on: LOX IMVI; assay: Growth inhibition of human LOXIMVI cells; procedure, shortened: as §2
[30] = tested on: NCI-H460; assay: Growth inhibition of human NCI-H460 cells; procedure, shortened: as §2
[31] = tested on: KM12; assay: Growth inhibition of human KM12 cells; procedure, shortened: as §2
[32] = tested on: HOP-62; assay: Growth inhibition of human HOP62 cells; procedure, shortened: as §2
[33] = tested on: M14; assay: Growth inhibition of human M14 cells; procedure, shortened: as §2
[34] = tested on: OVCAR-4; assay: Growth inhibition of human OVCAR4 cells; procedure, shortened: as §2
[35] = tested on: DU-145; assay: Growth inhibition of human DU145 cells; procedure, shortened: as §2
[36] = tested on: BT-549; assay: Antiproliferative activity against human BT549 cells assessed as cell growth at 10 uM; conditions: read-out: Activity
Procedure, shortened: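 NCI 60 cell line panel, single-dose screen (10^-5 M) run by the developmental therapeutics program protocol. Results are given as growth percent of treated cells relative to untreated control cells for each line.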

[37] = read-out: LC50 (the source's name)

## CCc1nc2ccc3c(c2[nH]1)C(=O)c1ccccc1C3=O
[1]
  GI50: 62.5 µM
  TGI: > 100 µM
[1]; [37]
  CC50: > 100 µM
[2]
  GI50: 2.72 µM
  TGI: 64.1 µM
[2]; [37]
  CC50: > 100 µM
[3]
  GI50: 8.29 µM
  TGI: > 100 µM
[3]; [37]
  CC50: > 100 µM
[4]
  GI50: 18.8 µM
  TGI: > 100 µM
[4]; [37]
  CC50: > 100 µM
[5]
  GI50: 1.33 µM
  TGI: > 100 µM
[5]; [37]
  CC50: > 100 µM
[6]
  GI50: 9.3 µM
  TGI: > 100 µM
[7]
  GI50: 3.3 µM
  TGI: > 100 µM
[8]
  GI50: 16.5 µM
  TGI: > 100 µM
[8]; [37]
  CC50: > 100 µM
[9]
  GI50: 30.3 µM
  TGI: > 100 µM
[9]; [37]
  CC50: > 100 µM
[10]
  GI50: 19.8 µM
  TGI: > 100 µM
[10]; [37]
  CC50: > 100 µM
[11]
  GI50: 4.87 µM
  TGI: > 100 µM
[11]; [37]
  CC50: > 100 µM
[12]
  GI50: 43.6 µM
  TGI: > 100 µM
[12]; [37]
  CC50: > 100 µM
[13]
  GI50: 12.1 µM
  TGI: > 100 µM
[13]; [37]
  CC50: > 100 µM
[14]
  GI50: 4.6 µM
  TGI: > 100 µM
[14]; [37]
  CC50: > 100 µM
[15]
  GI50: 16.1 µM
  TGI: > 100 µM
[15]; [37]
  CC50: > 100 µM
[16]
  GI50: 6.95 µM
  TGI: > 100 µM
[16]; [37]
  CC50: > 100 µM
[17]
  GI50: 4.16 µM
  TGI: > 100 µM
[17]; [37]
  CC50: > 100 µM
[18]
  GI50: 1.54 µM
  TGI: 14.8 µM
[18]; [37]
  CC50: > 100 µM
[19]
  GI50: 11.7 µM
  TGI: > 100 µM
[19]; [37]
  CC50: > 100 µM
[20]
  GI50: 5.9 µM
  TGI: > 100 µM
[20]; [37]
  CC50: > 100 µM
[21]
  GI50: 6.71 µM
  TGI: > 100 µM
[21]; [37]
  CC50: > 100 µM
[22]
  GI50: 18.9 µM
  TGI: > 100 µM
[22]; [37]
  CC50: > 100 µM
[23]
  GI50: 3.29 µM
  TGI: > 100 µM
[23]; [37]
  CC50: > 100 µM
[24]
  GI50: 12.1 µM
  TGI: > 100 µM
[24]; [37]
  CC50: > 100 µM
[25]
  GI50: 8.55 µM
  TGI: > 100 µM
[25]; [37]
  CC50: > 100 µM
[26]
  GI50: 1.17 µM
  TGI: > 100 µM
[26]; [37]
  CC50: > 100 µM
[27]
  GI50: 28.2 µM
  TGI: > 100 µM
[27]; [37]
  CC50: > 100 µM
[28]
  GI50: 12.7 µM
  TGI: 59.1 µM
[28]; [37]
  CC50: > 100 µM
[29]
  GI50: 4.56 µM
  TGI: > 100 µM
[29]; [37]
  CC50: > 100 µM
[30]
  GI50: 5.27 µM
  TGI: > 100 µM
[30]; [37]
  CC50: > 100 µM
[31]
  GI50: 7.69 µM
  TGI: > 100 µM
[31]; [37]
  CC50: > 100 µM
[32]
  GI50: 32.2 µM
  TGI: > 100 µM
[32]; [37]
  CC50: > 100 µM
[33]
  GI50: 7.42 µM
  TGI: > 100 µM
[33]; [37]
  CC50: > 100 µM
[34]
  GI50: 25.7 µM
  TGI: > 100 µM
[34]; [37]
  CC50: > 100 µM
[35]
  GI50: 9.43 µM
  TGI: > 100 µM
[35]; [37]
  CC50: > 100 µM

## Cc1ccc(-c2nc3ccc4c(c3[nH]2)C(=O)c2ccccc2C4=O)cc1
[36]
  growth at 10 µM: 94.1%
